According to ChEMBL document CHEMBL1806419, “18β-Glycyrrhetinic acid derivatives induced mitochondrial-mediated apoptosis through reactive oxygen species-mediated p53 activation in NTUB1 cells” (Bioorg Med Chem, 2011):
Calls of active or inactive are those of the source. No cut-off for these calls is given here.

How the values were obtained:
PC-3 = experiment: Cytotoxicity against human PC3 cells after 72 hrs by MTT assay; format: functional, cell-based
Procedure, shortened: (§1)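 Cells seeded 1800/well in 96-well plates, preincubated overnight at 37 °C, then exposed to graded concentrations for 72 h at 37 °C (NTUB1, PC3 in RPMI 1640; SV-HUC1 in F12; 10% FBS, 5% CO2). MTT (2 mg/mL) added 3 h, formazan dissolved in DMSO, absorbance 540 nm; viability as percent of control; IC50 by median-effect analysis, mean ± SD.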

[1] = Cytotoxicity against human NTUB1 cells after 72 hrs by MTT assay; format: functional, cell-based; settings: NTUB1, 72 h; procedure, shortened: as §1
[2] = Cytotoxicity against immortalized human SV-HUC1 cells after 72 hrs by MTT assay; format: cell-based; settings: sv-huc1, 72 h; procedure, shortened: as §1
[3] = Cell cycle arrest in human NTUB1 cells assessed as accumulation at G2/M phase at 1 mM after 24 hrs by propidium iodide staining based flow cytometric analysis (reference value: 20.37%); format: functional
Procedure, shortened: (§2)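 8×10^5 NTUB1 cells plated, treated 24 h (alongside 10 µM cisplatin, 1 mM NAC, 50 µM H2O2 controls); harvested by trypsinization, fixed overnight in ice-cold MeOH at −20 °C, stained with 50 µg/mL propidium iodide plus 50 µg/mL RNase A in PBS 30 min at room temperature; cell-cycle phase fractions and sub-G1 (apoptotic) DNA content by FACScan flow cytometry; three independent experiments.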

[4] = Cell cycle arrest in human NTUB1 cells assessed as accumulation at G1 phase at 1 mM after 24 hrs by propidium iodide staining based flow cytometric analysis (reference value: 50.64%); format: functional; procedure, shortened: as §2
[5] = Cell cycle arrest in human NTUB1 cells assessed as accumulation at S phase at 1 mM after 24 hrs by propidium iodide staining based flow cytometric analysis (reference value: 20.37%); format: functional; procedure, shortened: as §2
[6] = Decrease in ROS generation in human NTUB1 cells at 1 mM after 24 hrs by H2DCFDA staining based flow cytometeric analysis relative to control; format: functional; set-up: scale not given: the % may be the effect or the level left
Procedure, shortened: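 NTUB1 cells (3×10^5 per 6 cm dish) treated 24 h (20 µM cisplatin and 1 mM NAC controls; medium-only control); 10 µM H2DCFDA added 30 min before harvest; trypsinized, PBS-washed, DCF green fluorescence (525 nm band pass, region M1) measured immediately by flow cytometry; percent change vs control; mean ± SD, n = 3.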

[7] = Cell cycle arrest in human NTUB1 cells assessed as accumulation at subG1 phase at 1mM after 24 hrs by propidium iodide staining based flow cytometric analysis (reference value: 6.68%); format: functional; procedure, shortened: as §2
[8] = Cytotoxicity against human NTUB1 cells assessed as cell viability at 3 uM after 72 hrs by MTT assay relative to control; format: functional; settings: NTUB1, 72 h, read-out: Activity; procedure, shortened: as §1
[9] = Cytotoxicity against human NTUB1 cells assessed as cell viability at 30 uM after 72 hrs by MTT assay relative to control; format: functional; settings: NTUB1, 72 h, read-out: Activity; procedure, shortened: as §1
[10] = Cytotoxicity against human NTUB1 cells assessed as cell viability at 50 uM after 72 hrs by MTT assay relative to control; format: functional; settings: NTUB1, 72 h, read-out: Activity; procedure, shortened: as §1
[11] = Cytotoxicity against human NTUB1 cells assessed as cytotoxic inhibition at 1 uM after 72 hrs by MTT assay relative to control; settings: NTUB1, 72 h
[12] = Cytotoxicity against human NTUB1 cells assessed as cell viability at 5 uM after 72 hrs by MTT assay relative to control; format: functional; settings: NTUB1, 72 h, read-out: Activity; procedure, shortened: as §1
[13] = Cytotoxicity against human NTUB1 cells assessed as cell viability at 10 uM after 72 hrs by MTT assay relative to control; format: functional; settings: NTUB1, 72 h, read-out: Activity; procedure, shortened: as §1
[14] = Induction of apoptosis in human NTUB1 cells assessed as increase in JC-1 probe monomers at 10 uM after 24 hrs by flow cytometric analysis; format: functional
Procedure, shortened: (§3)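 NTUB1 bladder carcinoma cells (3 × 10^5) in RPMI 1640 with 10% FBS at 37 °C, 5% CO2, exposed to test agent (10, 25 or 50 µM) with 10 µM CCCP as positive control. Stained 30 min with 1 µM JC-1 in medium, washed, trypsinised, resuspended in PBS/2% BSA. Flow cytometry read green monomer and red aggregate fluorescence; the aggregate/monomer ratio represents membrane potential.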

[15] = Induction of apoptosis in human NTUB1 cells assessed as decrease in JC-1 aggregation at 10 uM after 24 hrs by flow cytometric analysis; format: functional; set-up: scale not given: the % may be the effect or the level left; procedure, shortened: as §3

Row | Structure (SMILES) | IC50 [1] [µM] | also measured
1 | C=C(C)[C@@H]1CC[C@]2(C)[C@H](C(=O)C=C3[C@@H]4C[C@@](C)(C(=O)NC(C)C)CC[C@]4(C)CC[C@]32C)[C@@]1(C)CCC(=O)OCC | 19.4 | Activity (PC-3): Active; Activity [2]: Non-toxic
2 | C=C(C)[C@@H]1CC[C@]2(C)[C@H](C(=O)C=C3[C@@H]4C[C@@](C)(C(=O)NC(C)C)CC[C@]4(C)CC[C@]32C)[C@@]1(C)CCC(=O)OC(C)C | 29.2 | –
3 | COC(=O)[C@@]1(C)CC[C@]2(C)CC[C@]3(C)C(=CC(=O)[C@@H]4[C@@]5(C)CCC(=O)C(C)(C)[C@@H]5CC[C@]43C)[C@@H]2C1 | 56.5 | –
4 | CC1(C)OC(=O)CC[C@]2(C)[C@H]3C(=O)C=C4[C@@H]5C[C@@](C)(C(=O)Nc6ccccc6)CC[C@]5(C)CC[C@@]4(C)[C@]3(C)CC[C@@H]12 | 16 | –
5 | C=C(C)[C@@H]1CC[C@]2(C)[C@H](C(=O)C=C3[C@@H]4C[C@@](C)(C(=O)OCc5ccccc5)CC[C@]4(C)CC[C@]32C)[C@@]1(C)CCC(=O)OC(C)C | 18.2 | –
6 | CC1(C)OC(=O)CC[C@]2(C)[C@H]3C(=O)C=C4[C@@H]5C[C@@](C)(C(=O)O)CC[C@]5(C)CC[C@@]4(C)[C@]3(C)CC[C@@H]12 | 73.5 | –
7 | CC(=O)N[C@@H](CS)C(=O)O [ACETYLCYSTEINE] | – | Activity [3]: 20.2%; Activity [4]: 44.4%; Activity [5]: 29.2%; Activity [6]: 26.1%; Activity [7]: 2.66%
8 | C=C(C)[C@@H]1CC[C@]2(C)[C@H](C(=O)C=C3[C@@H]4C[C@@](C)(C(=O)OC)CC[C@]4(C)CC[C@]32C)[C@@]1(C)CCC(=O)OC(C)C | 25.3 | –
9 | C=C(C)[C@@H]1CC[C@]2(C)[C@H](C(=O)C=C3[C@@H]4C[C@@](C)(C(=O)OC)CC[C@]4(C)CC[C@]32C)[C@@]1(C)CCC(=O)O | 20.7 | –
10 | CC1(C)OC(=O)CC[C@]2(C)[C@H]3C(=O)C=C4[C@@H]5C[C@@](C)(C(=O)OCc6ccccc6)CC[C@]5(C)CC[C@@]4(C)[C@]3(C)CC[C@@H]12 | 57.6 | –
11 | CC1(C)C(=O)CC[C@]2(C)[C@H]3C(=O)C=C4[C@@H]5C[C@@](C)(C(=O)OCc6ccccc6)CC[C@]5(C)CC[C@@]4(C)[C@]3(C)CC[C@@H]12 | 20.2 | –
12 | COC(=O)[C@@]1(C)CC[C@]2(C)CC[C@]3(C)C(=CC(=O)[C@@H]4[C@@]5(C)CCC(=O)OC(C)(C)[C@@H]5CC[C@]43C)[C@@H]2C1 | 24.3 | –
13 | C=C(C)[C@@H]1CC[C@]2(C)[C@H](C(=O)C=C3[C@@H]4C[C@@](C)(C(=O)Nc5ccccc5)CC[C@]4(C)CC[C@]32C)[C@@]1(C)CCC(=O)O | 3.31 | –
14 | C=C(C)[C@@H]1CC[C@]2(C)[C@H](C(=O)C=C3[C@@H]4C[C@@](C)(C(=O)NC(C)C)CC[C@]4(C)CC[C@]32C)[C@@]1(C)CCC(=O)NCCC | > 50 | –
15 | C=C(C)[C@@H]1CC[C@]2(C)[C@H](C(=O)C=C3[C@@H]4C[C@@](C)(C(=O)OCc5ccccc5)CC[C@]4(C)CC[C@]32C)[C@@]1(C)CCC(=O)NC(C)C | 30.1 | –
16 | C=C(C)[C@@H]1CC[C@]2(C)[C@H](C(=O)C=C3[C@@H]4C[C@@](C)(C(=O)OCc5ccccc5)CC[C@]4(C)CC[C@]32C)[C@@]1(C)CCC(=O)NCCC | 49.4 | –
17 | CC1(C)C(=O)CC[C@]2(C)[C@H]3C(=O)C=C4[C@@H]5C[C@@](C)(C(=O)O)CC[C@]5(C)CC[C@@]4(C)[C@]3(C)CC[C@@H]12 | 18.6 | –
18 | C=C(C)[C@@H]1CC[C@]2(C)[C@H](C(=O)C=C3[C@@H]4C[C@@](C)(C(=O)OC)CC[C@]4(C)CC[C@]32C)[C@@]1(C)CCC(=O)NC(C)C | 31.4 | –
19 | CC1(C)[C@@H](O)CC[C@]2(C)[C@H]3C(=O)C=C4[C@@H]5C[C@@](C)(C(=O)O)CC[C@]5(C)CC[C@@]4(C)[C@]3(C)CC[C@@H]12 [ENOXOLONE] | 27.3 | –
20 | C=C(C)[C@@H]1CC[C@]2(C)[C@H](C(=O)C=C3[C@@H]4C[C@@](C)(C(=O)OCc5ccccc5)CC[C@]4(C)CC[C@]32C)[C@@]1(C)CCC(=O)NCC | 42.7 | –
21 | C=C(C)[C@@H]1CC[C@]2(C)[C@H](C(=O)C=C3[C@@H]4C[C@@](C)(C(=O)OCc5ccccc5)CC[C@]4(C)CC[C@]32C)[C@@]1(C)CCC(=O)OC | 9.41 | viability at 3 µM [8]: 22%; viability at 30 µM [9]: 66%; viability at 50 µM [10]: 68%; cytotoxic inhibition at 1 µM [11]: 32%; viability at 5 µM [12]: 20%; viability at 10 µM [13]: 50%
22 | C=C(C)[C@@H]1CC[C@]2(C)[C@H](C(=O)C=C3[C@@H]4C[C@@](C)(C(=O)NC(C)C)CC[C@]4(C)CC[C@]32C)[C@@]1(C)CCC(=O)O | 17.5 | –
23 | CC(C)NC(=O)[C@@]1(C)CC[C@]2(C)CC[C@]3(C)C(=CC(=O)[C@@H]4[C@@]5(C)CCC(=O)OC(C)(C)[C@@H]5CC[C@]43C)[C@@H]2C1 | 25.7 | –
24 | C=C(C)[C@@H]1CC[C@]2(C)[C@H](C(=O)C=C3[C@@H]4C[C@@](C)(C(=O)OCc5ccccc5)CC[C@]4(C)CC[C@]32C)[C@@]1(C)CCC(=O)OCC | 27.8 | –
25 | C=C(C)[C@@H]1CC[C@]2(C)[C@H](C(=O)C=C3[C@@H]4C[C@@](C)(C(=O)OCc5ccccc5)CC[C@]4(C)CC[C@]32C)[C@@]1(C)CCC(=O)O | 2.34 | –
26 | C=C(C)[C@@H]1CC[C@]2(C)[C@H](C(=O)C=C3[C@@H]4C[C@@](C)(C(=O)NC(C)C)CC[C@]4(C)CC[C@]32C)[C@@]1(C)CCC(=O)NCC | 12.8 | Activity (PC-3): Active; Activity [2]: Non-toxic
27 | C=C(C)[C@@H]1CC[C@]2(C)[C@H](C(=O)C=C3[C@@H]4C[C@@](C)(C(=O)NC(C)C)CC[C@]4(C)CC[C@]32C)[C@@]1(C)CCC(=O)OC | 13.1 | viability at 3 µM [8]: 25%; viability at 30 µM [9]: 67%; viability at 50 µM [10]: 71%; cytotoxic inhibition at 1 µM [11]: 40%; viability at 5 µM [12]: 24%; viability at 10 µM [13]: 27%
28 | N#CC(C#N)=NNc1cccc(Cl)c1 [CARBONYL CYANIDE M-CHLOROPHENYLHYDRAZONE] | – | Activity [14]: 52.06%; Activity [15]: 48.42%
